The results in this text go back to ChEMBL document CHEMBL1268915, “Optimization of a series of dipeptides with a P3 threonine residue as non-covalent inhibitors of the chymotrypsin-like activity of the human 20S proteasome” (Bioorg Med Chem Lett, 2010).

Active and inactive are the calls of the source. The rule behind the calls is not given here.

The species named for data set [1] is Homo sapiens. The data set can be described thus: Inhibition of human chymotrypsin at 100 uM.
Data set [2] is described as follows: Inhibition of chymotrypsin-like activity of human 20s proteasome beta2 subunit in human erythrocyte assessed as hydrolysis of Ac-WLA-AMC fluorogenic substrate.
For data set [3], the target named is Prothrombin (Homo sapiens) (UniProt P00734). The data set can be described thus: Inhibition of human thrombin at 100 uM.
Another data set concerns the target Trypsin (Homo sapiens) (UniProt P07477+P07478+P35030). The data set can be described thus: Inhibition of human trypsin at 100 uM. Format: protein assay.
The nature of data set [4]: Binding affinity to chymotrypsin-like activity of 20S proteasome.
In data set [5] the target is Cathepsin B (Homo sapiens) (UniProt P07858). The data set can be described thus: Inhibition of human cathepsin B at 100uM.
Data set [6] concerns the target Procathepsin L (Homo sapiens) (UniProt P07711). The data set can be described thus: Inhibition of human cathepsin L at 100uM.
Data set [7] is described as follows: (§1) Inhibition of TNF-alpha-induced NF-kappaB activation in human HEK293 cells after 3 hrs by luciferase reporter gene assay. The class given is cell-based. To be noted: HEK293, 3 h. Summed up:
(§2)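 NF-κB-luciferase reporter in HEK293 cells (10,000 per well). Cells were pre-incubated with compound for 1 h, then stimulated with 10 ng/ml TNF-α for 3 h with compound still present. IC50 and percentage inhibition were reported as means of at least three independent experiments.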

The test system of another data set is HEK293. Described as §1. Also on record: concentration or dose not given beside the values. The class given is cell-based. To be noted: dose or concentration not given here. In short, it runs like this: as §2
The nature of data set [8]: Inhibition of chymotrypsin-like activity of human 20s proteasome beta-1 subunit in human erythrocyte assessed as hydrolysis of Ac-WLA-AMC fluorogenic substrate.
Data set [9] concerns the target T1, Coagulation factor XII (Homo sapiens) (UniProt P00748).
T1 sequence (whole entry): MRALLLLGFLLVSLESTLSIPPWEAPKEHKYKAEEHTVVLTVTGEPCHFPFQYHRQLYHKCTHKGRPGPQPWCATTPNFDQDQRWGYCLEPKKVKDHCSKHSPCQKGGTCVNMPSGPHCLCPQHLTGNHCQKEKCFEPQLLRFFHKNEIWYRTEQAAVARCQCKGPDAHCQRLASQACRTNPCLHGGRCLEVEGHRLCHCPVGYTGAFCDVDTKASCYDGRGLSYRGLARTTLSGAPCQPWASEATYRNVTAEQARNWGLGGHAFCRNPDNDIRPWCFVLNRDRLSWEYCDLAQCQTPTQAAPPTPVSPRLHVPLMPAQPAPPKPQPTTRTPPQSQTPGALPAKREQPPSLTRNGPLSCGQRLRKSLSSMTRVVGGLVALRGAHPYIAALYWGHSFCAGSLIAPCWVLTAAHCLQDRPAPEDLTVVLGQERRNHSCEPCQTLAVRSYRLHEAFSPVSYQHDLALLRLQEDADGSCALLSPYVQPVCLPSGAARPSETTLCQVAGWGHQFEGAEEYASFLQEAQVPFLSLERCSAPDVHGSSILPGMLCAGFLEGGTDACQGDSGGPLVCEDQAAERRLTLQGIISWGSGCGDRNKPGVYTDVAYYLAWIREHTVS
The data set can be described thus: Inhibition of human coagulation factor beta 12a at 100 uM.

A short description of data set [10]: Cytotoxicity against human Calu6 cells assessed as cellular ATP level after 72 hrs by luminescence-based ATPlite assay. The class given is cell-based, Calu-6. To be noted: read-out: LC50. Summed up:
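Calu6 cells, 2000 per well, incubated with compound for 72 h. Viability read as cellular ATP by luminescence (ATPlite). Values are means of at least three independent experiments.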

The species named for data set [11] is Homo sapiens. The data set can be described thus: Inhibition of human elastase at 100 uM.
For data set [12], the target named is Tissue-type plasminogen activator (Homo sapiens) (UniProt P00750). The data set can be described thus: Inhibition of tissue plasminogen activator at 100 uM.
Sequence of Tissue-type plasminogen activator (Homo sapiens) (P00750 36-562 limits assumed): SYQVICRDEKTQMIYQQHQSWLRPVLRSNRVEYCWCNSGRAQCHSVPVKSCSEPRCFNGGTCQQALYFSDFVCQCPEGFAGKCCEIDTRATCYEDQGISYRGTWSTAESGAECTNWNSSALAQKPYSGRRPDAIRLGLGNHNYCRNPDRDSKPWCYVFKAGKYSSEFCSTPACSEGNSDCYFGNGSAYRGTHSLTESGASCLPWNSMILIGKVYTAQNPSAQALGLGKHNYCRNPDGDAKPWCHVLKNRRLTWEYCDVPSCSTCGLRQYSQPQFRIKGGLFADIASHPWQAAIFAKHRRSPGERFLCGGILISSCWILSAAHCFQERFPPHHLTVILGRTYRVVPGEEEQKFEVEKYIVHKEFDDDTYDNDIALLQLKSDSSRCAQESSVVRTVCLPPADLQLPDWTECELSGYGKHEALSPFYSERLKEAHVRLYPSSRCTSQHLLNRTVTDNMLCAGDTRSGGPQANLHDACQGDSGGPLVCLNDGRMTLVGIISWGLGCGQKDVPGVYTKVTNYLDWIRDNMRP
Data set [13] deals with Plasminogen (Homo sapiens) (UniProt P00747). The data set can be described thus: Inhibition of human plasmin at 100 uM.
Sequence of Plasminogen (Homo sapiens) (P00747 97-580 limits assumed): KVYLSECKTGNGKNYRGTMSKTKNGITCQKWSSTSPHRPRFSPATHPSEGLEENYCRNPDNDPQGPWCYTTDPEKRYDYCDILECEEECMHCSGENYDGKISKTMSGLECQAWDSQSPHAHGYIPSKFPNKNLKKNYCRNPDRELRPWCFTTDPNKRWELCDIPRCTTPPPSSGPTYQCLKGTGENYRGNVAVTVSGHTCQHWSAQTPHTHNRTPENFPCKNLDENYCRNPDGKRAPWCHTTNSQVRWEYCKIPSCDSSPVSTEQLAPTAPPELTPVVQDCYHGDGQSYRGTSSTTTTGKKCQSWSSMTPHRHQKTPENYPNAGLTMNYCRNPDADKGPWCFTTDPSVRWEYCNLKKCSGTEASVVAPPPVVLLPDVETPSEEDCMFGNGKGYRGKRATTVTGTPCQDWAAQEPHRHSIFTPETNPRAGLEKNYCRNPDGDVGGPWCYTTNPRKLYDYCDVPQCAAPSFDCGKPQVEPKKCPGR
Sequence of Plasminogen (Homo sapiens) (P00747 581-810 limits assumed): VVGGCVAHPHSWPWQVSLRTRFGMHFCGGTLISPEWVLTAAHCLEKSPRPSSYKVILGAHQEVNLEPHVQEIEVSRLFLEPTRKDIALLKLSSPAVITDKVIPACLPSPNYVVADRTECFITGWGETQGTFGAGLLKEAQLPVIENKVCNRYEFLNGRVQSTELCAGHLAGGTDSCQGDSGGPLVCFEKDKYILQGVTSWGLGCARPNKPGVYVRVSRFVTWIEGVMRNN
Data set [14] deals with T2, Calpain-1 catalytic subunit (Homo sapiens) (UniProt P07384).
T2 sequence (whole entry): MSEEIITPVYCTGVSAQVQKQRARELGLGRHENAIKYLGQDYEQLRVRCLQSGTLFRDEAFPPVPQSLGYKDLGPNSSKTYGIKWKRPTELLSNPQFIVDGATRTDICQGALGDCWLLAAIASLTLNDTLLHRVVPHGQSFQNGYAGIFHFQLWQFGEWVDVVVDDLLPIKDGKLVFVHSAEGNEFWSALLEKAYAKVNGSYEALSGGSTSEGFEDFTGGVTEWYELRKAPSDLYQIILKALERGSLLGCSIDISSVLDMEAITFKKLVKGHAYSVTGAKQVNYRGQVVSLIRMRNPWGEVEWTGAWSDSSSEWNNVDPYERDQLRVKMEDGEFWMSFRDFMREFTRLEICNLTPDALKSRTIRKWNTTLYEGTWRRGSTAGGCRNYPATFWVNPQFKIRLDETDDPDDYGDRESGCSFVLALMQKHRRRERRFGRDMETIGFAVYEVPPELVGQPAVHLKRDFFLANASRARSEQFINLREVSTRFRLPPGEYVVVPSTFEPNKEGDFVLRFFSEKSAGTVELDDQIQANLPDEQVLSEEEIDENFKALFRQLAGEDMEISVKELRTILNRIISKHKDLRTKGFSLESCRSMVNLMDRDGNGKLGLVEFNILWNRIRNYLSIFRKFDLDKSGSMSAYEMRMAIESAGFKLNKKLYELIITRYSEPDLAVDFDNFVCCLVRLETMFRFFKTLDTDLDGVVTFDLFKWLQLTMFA
The data set can be described thus: Inhibition of human calpain 1 at 100 uM.

Data set [15] is described as follows: Inhibition of chymotrypsin-like activity of human 20s proteasome beta5 subunit in human erythrocyte assessed as hydrolysis of Ac-WLA-AMC fluorogenic substrate.

Sequence of Procathepsin L (Homo sapiens) (P07711 114-333 limits assumed): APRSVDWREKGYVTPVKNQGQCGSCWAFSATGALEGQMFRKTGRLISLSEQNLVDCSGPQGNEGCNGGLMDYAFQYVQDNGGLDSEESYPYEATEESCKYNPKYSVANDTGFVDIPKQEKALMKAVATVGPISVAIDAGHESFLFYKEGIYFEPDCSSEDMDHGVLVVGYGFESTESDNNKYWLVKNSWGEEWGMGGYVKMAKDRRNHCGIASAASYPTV

With `CC(C)C[C@H](NC(=O)[C@H](Cc1ccccc1)NC(=O)c1cnccn1)B(O)O` [BORTEZOMIB], the inhibition entry (in the data set listed under Homo sapiens [1]; in data set [3]; at Trypsin (Homo sapiens); in data set [5]; in data set [6]; in data set [9]) was “Active” throughout. For the same compound, the inhibition entry (in the data set filed under Homo sapiens [11]; in [12]; in data set [13]; in [14]) was “Active” each time. In addition, the IC50 was more than 20000 nM in [2], 10 nM in data set [7] and more than 20000 nM in [8]. The inhibitory constant (Ki) in [4] was 0.55 nM. This compound also yielded an inhibition in the data set with HEK293 of 100%. Further, the CC50 at 72 h in [10] came out at 6.1 nM.
As for `Cc1ccc(CNC(=O)[C@H](CCc2ccccc2)NC(=O)[C@H](CCc2ccccc2)NC(=O)Cc2cccc(Oc3ccccc3)c2)cc1`, the inhibition result (in the data set listed under Homo sapiens [1]; in data set [3]; at Trypsin (Homo sapiens); in data set [5]; in data set [6]; in [9]) was “Active” throughout. Also, the inhibition result (in the data set listed under Homo sapiens [11]; in data set [12]; in data set [13]; in data set [14]) was “Active” in each case. Also, the IC50 in [2] was more than 20000 nM; in [15], 1100 nM; in [7] it was more than 50000 nM; in data set [8], more than 20000 nM. This compound also yielded an inhibition with HEK293 of 28%. In addition, the CC50 at 72 h in [10] was more than 25000 nM.
On to `C=CCNC(=O)[C@H](CCc1ccccc1)NC(=O)[C@@H](NC(=O)c1ccc(OCc2ccccc2)cc1)[C@@H](C)O`, for which the inhibition result (in the data set filed under Homo sapiens [1]; in data set [3]; on Trypsin (Homo sapiens); in data set [5]; in [6]; in [9]) was “Active” each time. The inhibition entry (in the data set filed under Homo sapiens [11]; in data set [12]; in [13]; in data set [14]) was “Active” each time. The half-inhibitory concentration (IC50) is more than 20000 nM in [2], 100 nM in data set [15], 880 nM in data set [7] and more than 20000 nM in data set [8]. Besides, the inhibition in the data set on HEK293 turned out to be 99%. Moreover, the CC50 at 72 h in [10] was determined as 2800 nM.
In the case of `Cc1ccc(CNC(=O)[C@H](CCc2ccccc2)NC(=O)[C@H](CCc2ccccc2)NC(=O)[C@H](CCc2ccccc2)NC(=O)c2cnc(C)cn2)cc1`, the inhibition result (in the data set filed under Homo sapiens [1]; in data set [3]; at Trypsin (Homo sapiens); in data set [5]; in data set [6]; in data set [9]) was “Active” each time. Besides, the inhibition entry (in the data set filed under Homo sapiens [11]; in data set [12]; in data set [13]; in [14]) was “Active” in each case. The half-maximal inhibitory concentration (IC50) in data set [2] is more than 20000 nM; in data set [15], 16 nM; in [7] it was 47 nM; in data set [8] it was more than 20000 nM. Besides, the inhibition in the data set with HEK293 amounted to 79%. Besides, the CC50 at 72 h in data set [10] was 140 nM.
